Results reported in PubChem BioAssay AID602189 (Broad Institute, 2012).
Records with an inconclusive call do not appear. Active and inactive are the calls of the source.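 The calls were made as follows: active = signal drop in every repeat run, with half-maximal concentration at most twice the top valid concentration; inconclusive = the separate test runs give conflicting calls; inactive = inactive in every test run.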

system: C. albicans CaCi-17 growth, Alamar Blue fluorescence, 48 h; experiment: fluconazole-resistant Candida albicans growth inhibitors – clinical isolate, Alamar Blue, dry powder, confirmation (AID 602189); conditions: not given
How it was run: (§1)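 Assay system: fluconazole-resistant clinical isolate CaCi-17, whole fungal cells; medium: MOPS-buffered RPMI 1640 with uridine and glucose; times: 48 h at 37 °C, unshaken; technique: Alamar Blue fluorescence, 1:40 in PBS, read after 2 h; read-out: growth inhibition, shown by reduced Alamar Blue fluorescence; control set: amphotericin B at 10 µM as positive control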

Structure (SMILES)	AC50 [µM]
O=C(Nc1nc(-c2ccccn2)cs1)c1ccc(Cl)s1	10.5
CN1CCN(C(c2ccc(C(F)(F)F)cc2)c2ccc3cccnc3c2O)CC1 (stereo not drawn)	7.72
O=C(Oc1c(Cl)cc(Cl)c2cccnc12)c1ccco1	1.5
Oc1c(C(c2ccc(Cl)cc2)N2CCCC2)ccc2cccnc12 (stereo not drawn)	8.73
Oc1c(CN2CCc3ccccc3C2)cc(Cl)c2cccnc12	5.46
O=C(NNC(=S)Nc1ccc(Cl)c(Cl)c1)c1ccccn1	1.86
O=C(Nc1nnc(-c2ccc3c(c2)CCCC3)o1)c1ccc(Cl)cc1Cl	17.3
C/C(=N\NC(=O)c1cc2ccccc2cc1O)c1ccccn1	5.54
Oc1c(C(c2ccccc2Cl)N2CCCCC2)ccc2cccnc12 (stereo not drawn)	11.7
O=C(Nc1nc(-c2ccccn2)cs1)c1ccc(Br)s1	4.94
O=C(Nc1nnc(-c2ccc3c(c2)CCCC3)o1)c1ccccc1	25.9

system: not listed separately; experiment: as above; conditions: C. albicans CaCi-17 growth, Alamar Blue fluorescence, 48 h; at 26 µM (top of the series)
How it was run: as §1

Structure (SMILES)	activity change, negative = inhibition
Cc1ccc(C(=O)Nc2nnc(-c3ccccc3)o2)cc1C	-7.38% (inactive)
O=C(Nc1nc(-c2ccc3c(c2)CCCC3)cs1)c1ccccc1	-2.83% (inactive)
CCOC(=O)N1C(=O)C2(CCCCC2)N(c2ccc(C)cc2)C1=S	-10.2% (inactive)
C=CCNC(=S)N/N=C(\C)c1ccccn1	-32.2% (inactive)
O=C(Nc1nc(-c2ccccc2)cs1)c1ccc(Br)s1	-6.92% (inactive)
NC(=O)c1cccc(C(=O)Nc2nc(-c3ccc4c(c3)CCCC4)cs2)c1	21.1% (inactive)
O=C(Nc1nc(-c2ccccn2)cs1)c1ccccc1	57.1% (inactive)
